From ChEMBL document CHEMBL3085747, “Synthesis and biological evaluation of substituted 1,2,3-benzotriazines and pyrido[3,2-d]-1,2,3-triazines as inhibitors of vascular endothelial growth factor receptor-2” (2013)

Columns and labels:
[1] = Growth inhibition of HMVEC after 4 days by MTT assay; format: functional; settings: Homo sapiens, 96 h
Procedure, shortened: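 Human microvascular endothelial cells were grown in DMEM with 4 mM L-glutamine, 4.50 g/L glucose and 10% heat-inactivated FBS. Cells were seeded at 2 × 10³/well for 24 h, then exposed to a range of compound concentrations for 4 days at 37 °C. MTT (2 mg/mL) was added, cells were dissolved in DMSO, and A570 was read. Growth inhibition is relative to untreated cells. GI50 is the mean of three independent experiments.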

[2] = Ratio of PTK787 GI50 to compound GI50 for HMVEC after 4 days by MTT assay; format: functional, Homo sapiens

| SMILES | GI50 [1] | RatioGI50 [2] |
| --- | --- | --- |
| CCOc1cc2nnnc(Nc3ccc(Br)c(F)c3)c2cc1OC | 73.3 µM | – |
| CCOc1cc2nnnc(Nc3cccc(C(F)(F)F)c3)c2cc1OC | > 80 µM | – |
| CCOc1cc2nnnc(Nc3ccc(C(F)(F)F)cc3)c2cc1OC | > 80 µM | – |
| CCOc1cc2nnnc(Nc3cccc(OC(F)(F)F)c3)c2cc1OC | 23.3 µM | – |
| CCOc1cc2nnnc(Nc3ccc(OC(F)(F)F)cc3)c2cc1OC | > 80 µM | – |
| CCOc1cc2nnnc(Nc3cccc(Cl)c3)c2cc1OC | 60 µM | – |
| CCOc1cc2nnnc(Nc3ccc(F)c(C(F)(F)F)c3)c2cc1OC | 31.7 µM | – |
| CCOc1cc2nnnc(Nc3ccccc3F)c2cc1OC | > 80 µM | – |
| CCOc1cc2nnnc(Nc3cccc(Br)c3)c2cc1OC | 39.8 µM | – |
| CCCCOc1cc2nnnc(Nc3ccc(Br)c(F)c3)c2cc1OC | > 80 µM | – |
| CCCCOc1cc2nnnc(Nc3ccc(Cl)c(Cl)c3)c2cc1OC | 15.5 µM | – |
| CCCCOc1cc2nnnc(Nc3ccc(C(F)(F)F)cc3)c2cc1OC | > 80 µM | – |
| CCCCOc1cc2nnnc(Nc3ccc(OC(F)(F)F)cc3)c2cc1OC | 30 µM | – |
| CCCCOc1cc2nnnc(Nc3ccc(F)c(C(F)(F)F)c3)c2cc1OC | 16.1 µM | – |
| CCCCOc1cc2nnnc(Nc3ccccc3F)c2cc1OC | > 80 µM | – |
| CCCCOc1cc2nnnc(Nc3cccc(Br)c3)c2cc1OC | 16.8 µM | – |
| CCCCOc1cc2nnnc(Nc3ccc(F)cc3)c2cc1OC | > 80 µM | – |
| CCCCOc1cc2nnnc(Nc3ccc(C)cc3)c2cc1OC | > 80 µM | – |
| CCCCCOc1cc2nnnc(Nc3ccc(Cl)cc3)c2cc1OC | 25.3 µM | – |

| SMILES | GI50 [1] | RatioGI50 [2] |
| --- | --- | --- |
| CCCCCOc1cc2nnnc(Nc3ccc(Br)c(F)c3)c2cc1OC | > 80 µM | – |
| CCCCCOc1cc2nnnc(Nc3cc(F)cc(F)c3)c2cc1OC | 27.9 µM | – |
| CCCCCOc1cc2nnnc(Nc3cccc(OC(F)(F)F)c3)c2cc1OC | 42.6 µM | – |
| CCCCCOc1cc2nnnc(Nc3ccc(OC(F)(F)F)cc3)c2cc1OC | 38 µM | – |
| CCCCCOc1cc2nnnc(Nc3ccc(F)cc3)c2cc1OC | > 80 µM | – |
| COc1cc2c(Nc3ccc(C(F)(F)F)cc3)nnnc2cc1OCCCCl | 44.4 µM | – |
| COc1cc2c(Nc3ccc(C)cc3)nnnc2cc1OCCCCl | 17.1 µM | – |
| COc1cc2c(Nc3ccc(F)c(Cl)c3)nnnc2cc1OCCCCl | 7.98 µM | 4 |
| Clc1ccc(Nc2nnnc3ccc(Cl)nc23)cc1 | 10.5 µM | – |
| Fc1cc(Nc2nnnc3ccc(Cl)nc23)ccc1Br | 9.56 µM | – |
| Clc1cc(Cl)cc(Nc2nnnc3ccc(Cl)nc23)c1 | 7.93 µM | – |
| FC(F)(F)c1cccc(Nc2nnnc3ccc(Cl)nc23)c1 | 5.25 µM | – |
| FC(F)(F)c1ccc(Nc2nnnc3ccc(Cl)nc23)cc1 | 8.06 µM | – |
| FC(F)(F)Oc1cccc(Nc2nnnc3ccc(Cl)nc23)c1 | 4.28 µM | – |
| FC(F)(F)Oc1ccc(Nc2nnnc3ccc(Cl)nc23)cc1 | 11.5 µM | – |
| Fc1ccc(Nc2nnnc3ccc(Cl)nc23)cc1C(F)(F)F | 10.8 µM | – |
| Fc1ccccc1Nc1nnnc2ccc(Cl)nc12 | 10.8 µM | – |
| Clc1ccc2nnnc(Nc3cccc(Br)c3)c2n1 | 7.24 µM | – |
| Clc1ccc(Nc2nnc(Cc3ccncc3)c3ccccc23)cc1 | 38.1 µM | – |
